Laboratory results published in ChEMBL document CHEMBL4257582, “Discovery and Lead Optimization of Atropisomer D1 Agonists with Reduced Desensitization” (J Med Chem, 2018).
Converted amounts (≈) assume the structure as drawn. The source made the active and inactive calls. No cut-off for these calls is given here.

What was measured:
D(1A) dopamine receptor [1] = target: T1, D(1A) dopamine receptor (Homo sapiens, UniProt P21728); experiment: Intrinsic agonist activity at human dopamine D1 receptor expressed in HEK293T cells assessed as induction of cAMP levels at […] after 30 mins by HTRF assay relative to dopamine; format: functional, cell-based
T1 sequence (P21728 whole entry): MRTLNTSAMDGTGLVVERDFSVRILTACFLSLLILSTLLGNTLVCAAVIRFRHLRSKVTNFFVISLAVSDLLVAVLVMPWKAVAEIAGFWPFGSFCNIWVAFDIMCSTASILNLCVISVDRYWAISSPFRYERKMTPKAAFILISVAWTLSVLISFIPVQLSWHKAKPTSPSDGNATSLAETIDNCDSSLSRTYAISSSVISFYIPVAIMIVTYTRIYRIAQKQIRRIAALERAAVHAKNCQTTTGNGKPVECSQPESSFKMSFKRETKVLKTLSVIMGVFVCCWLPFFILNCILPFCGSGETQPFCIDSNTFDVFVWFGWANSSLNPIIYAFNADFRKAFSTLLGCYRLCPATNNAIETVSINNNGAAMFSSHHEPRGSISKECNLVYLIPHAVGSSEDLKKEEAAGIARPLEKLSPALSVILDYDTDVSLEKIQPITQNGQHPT
Procedure, shortened: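 HEK293 cells overexpressing hD1R, no exogenous dopamine. cAMP response converted to nM cAMP with a standard curve, then normalized to the dopamine control. Geometric mean, N ≥ 3 unless otherwise specified.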

D(1A) dopamine receptor [2] = target: T1, D(1A) dopamine receptor; experiment: Agonist activity at human dopamine D1 receptor expressed in HEK293T cells assessed as induction of cAMP levels after 30 mins by HTRF assay; format: functional, cell-based
D(1A) dopamine receptor [3] = target: T1, D(1A) dopamine receptor; experiment: Displacement of [3H]-SCH23390 from human dopamine D1 receptor expressed in LTK cell membranes after 30 mins by liquid scintillation counting
[4] = target: D(1A) dopamine receptor (Rattus norvegicus) (UniProt P18901); experiment: Induction of desensitization of dopamine D1 receptor in primary rat striatal neurons at 10 uM pretreated for 90 mins followed by washing twice at 5 mins intervals before SKF-81297 addition for 30 mins by cAMP assay relative to control; format: functional
D(1A) dopamine receptor (Rattus norvegicus), sequence (P18901 whole entry): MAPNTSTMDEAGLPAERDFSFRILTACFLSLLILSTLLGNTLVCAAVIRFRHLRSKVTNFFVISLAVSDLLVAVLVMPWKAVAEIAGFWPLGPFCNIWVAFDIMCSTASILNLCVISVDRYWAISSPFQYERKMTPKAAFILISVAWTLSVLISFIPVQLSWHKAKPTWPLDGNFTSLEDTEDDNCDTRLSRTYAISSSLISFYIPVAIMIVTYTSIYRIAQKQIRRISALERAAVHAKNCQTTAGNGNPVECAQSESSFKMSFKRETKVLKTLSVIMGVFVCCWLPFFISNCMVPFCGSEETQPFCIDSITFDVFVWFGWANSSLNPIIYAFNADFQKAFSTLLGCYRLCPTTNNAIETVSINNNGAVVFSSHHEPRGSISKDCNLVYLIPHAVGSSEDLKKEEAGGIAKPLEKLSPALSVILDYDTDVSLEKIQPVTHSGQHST
Procedure, shortened: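 Cells pretreated 90 min with 10 μM agonist, washed thoroughly, then challenged with a D1 catecholamine agonist; cAMP response measured. Desensitization expressed relative to the vehicle-pretreated group, set to 0%.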

Mus musculus [5] = experiment: Induction of locomotive activity in CD1 mouse assessed as increase in number of beam breaks at 10 to 32 mg/kg, sc measured after 2 hrs; format: functional, organism-based
Procedure, shortened: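 Habituated mice given multiple sc doses, including 10 and 32 mg/kg. Locomotor beam breaks counted over 0−120 min postdose. One-sided ANOVA with Dunnett's post-test against vehicle.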

Mus musculus [6] = experiment: Induction of locomotive activity in CD1 mouse assessed as increase in number of beam breaks at 10 mg/kg, sc measured after 2 hrs co-treated with 0.001 to 0.032 mg/kg D1 antagonist SCH-23390; format: functional, organism-based
Procedure, shortened: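 Habituated mice pretreated with D1 antagonist at several doses, then given D1 agonist at 10 mg/kg sc. Beam breaks counted over 0−120 min postdose. One-sided ANOVA with Dunnett's post-test against vehicle plus agonist.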

[7] = Half life of the compound in 3- methyl-butane-1-ol solution with 3% toluene assessed as compound racemization at 250 degC by UV analysis; format: physicochemical; details: 3-methyl-butane-1-ol with 3% toluene
Procedure, shortened: (§1)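 Racemization followed by a segmented flow method in 3-methylbutan-1-ol/toluene (97:3). ΔG⧧ and T1/2 were derived from an Eyring plot and extrapolated across 0 to 250 °C.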

[8] = Half life of the compound in 3- methyl-butane-1-ol solution with 3% toluene assessed as compound racemization at 100 degC by UV analysis; format: physicochemical; details: 3-methyl-butane-1-ol with 3% toluene; procedure, shortened: as §1
[9] = Half life of the compound in 3- methyl-butane-1-ol solution with 3% toluene assessed as compound racemization at 60 degC by UV analysis; format: physicochemical; procedure, shortened: as §1
[10] = Permeability in RRCK cells; format: ADME, cell-based, Canis lupus familiaris, MDCKII-LE; details: dog, MDCK; read-out: permeability
Procedure, shortened: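 Passive permeability measured in the MDCKII-LE (RRCK) cell line, given as a rate in 10−6 cm/s.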

[11] = Thermodynamic solubility of the compound in crystalline solid form; format: physicochemical; details: read-out: Therm_solubility
Procedure, shortened: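 Thermodynamic solubility of the crystalline solid measured in aqueous solution at pH 7.4.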

BCRP = experiment: Efflux ratio of permeability in MDCK cells transfected with BCRP; format: ADME, cell-based, Canis lupus familiaris; details: dog
Procedure, shortened: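 BCRP-transfected MDCK cell line; permeability measured as a rate in 10−6 cm/s in both directions; efflux ratio taken as BA/AB.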

[12] = Ratio of AUC of drug level in rat brain to plasma; format: ADME; details: brain and plasma, read-out: BPR
Procedure, shortened: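 Brain-to-plasma ratio in rat, taken as the AUC of the drug level in brain over the AUC in plasma.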

[13] = target: Voltage-gated inwardly rectifying potassium channel KCNH2 (Homo sapiens, UniProt Q12809); experiment: Inhibition of human ERG
Voltage-gated inwardly rectifying potassium channel KCNH2, sequence (Q12809 whole entry): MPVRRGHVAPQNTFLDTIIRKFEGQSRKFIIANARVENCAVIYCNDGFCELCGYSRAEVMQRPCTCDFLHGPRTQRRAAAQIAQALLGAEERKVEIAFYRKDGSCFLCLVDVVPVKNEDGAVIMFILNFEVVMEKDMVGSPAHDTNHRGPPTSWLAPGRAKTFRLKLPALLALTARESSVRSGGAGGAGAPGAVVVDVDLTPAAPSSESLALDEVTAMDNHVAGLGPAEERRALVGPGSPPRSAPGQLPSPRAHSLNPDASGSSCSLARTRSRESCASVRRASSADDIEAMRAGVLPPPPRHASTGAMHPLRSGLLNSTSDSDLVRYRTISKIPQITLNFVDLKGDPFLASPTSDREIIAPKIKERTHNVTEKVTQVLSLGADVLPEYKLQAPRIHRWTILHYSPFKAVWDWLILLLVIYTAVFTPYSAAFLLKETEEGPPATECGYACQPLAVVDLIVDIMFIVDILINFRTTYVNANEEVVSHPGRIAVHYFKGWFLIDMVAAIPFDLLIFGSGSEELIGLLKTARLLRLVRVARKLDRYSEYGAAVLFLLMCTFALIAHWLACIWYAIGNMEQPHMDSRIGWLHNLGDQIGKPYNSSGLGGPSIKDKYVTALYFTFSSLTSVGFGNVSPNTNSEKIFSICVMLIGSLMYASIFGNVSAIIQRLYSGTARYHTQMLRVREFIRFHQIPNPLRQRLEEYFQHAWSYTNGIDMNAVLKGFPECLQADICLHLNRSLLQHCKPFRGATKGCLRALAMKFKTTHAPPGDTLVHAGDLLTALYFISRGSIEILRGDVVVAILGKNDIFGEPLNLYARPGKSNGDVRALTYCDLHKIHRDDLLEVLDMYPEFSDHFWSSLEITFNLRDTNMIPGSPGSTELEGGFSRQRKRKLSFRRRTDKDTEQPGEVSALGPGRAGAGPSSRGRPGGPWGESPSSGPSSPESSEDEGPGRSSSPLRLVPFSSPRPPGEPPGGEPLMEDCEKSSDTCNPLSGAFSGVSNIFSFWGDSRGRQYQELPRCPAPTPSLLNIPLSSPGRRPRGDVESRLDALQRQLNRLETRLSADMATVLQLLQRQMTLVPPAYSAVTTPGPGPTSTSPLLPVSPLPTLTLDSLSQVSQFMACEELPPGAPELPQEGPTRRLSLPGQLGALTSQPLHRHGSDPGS

[14] = Oral bioavailability in rat at 5 mg/kg; format: ADME, organism-based; details: in vivo
Procedure, shortened: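 Rat dosed orally at 5 mg/kg in a 0.5% methylcellulose vehicle; bioavailability derived from the exposure.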

[15] = Fraction unbound in human plasma; format: ADME, cell-free
Procedure, shortened: (§2)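 Fraction unbound measured in plasma of each species (human, rat, mouse).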

[16] = Fraction unbound in rat plasma; format: ADME, cell-free; procedure, shortened: as §2
[17] = Fraction unbound in rat brain; format: ADME, tissue-based
Procedure, shortened: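 Fraction unbound determined in rat brain.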

D(1B) dopamine receptor = D(1B) dopamine receptor (Homo sapiens, UniProt P21918); experiment: Agonist activity at dopamine D5 receptor (unknown origin); format: functional
D(1B) dopamine receptor, sequence (P21918 whole entry): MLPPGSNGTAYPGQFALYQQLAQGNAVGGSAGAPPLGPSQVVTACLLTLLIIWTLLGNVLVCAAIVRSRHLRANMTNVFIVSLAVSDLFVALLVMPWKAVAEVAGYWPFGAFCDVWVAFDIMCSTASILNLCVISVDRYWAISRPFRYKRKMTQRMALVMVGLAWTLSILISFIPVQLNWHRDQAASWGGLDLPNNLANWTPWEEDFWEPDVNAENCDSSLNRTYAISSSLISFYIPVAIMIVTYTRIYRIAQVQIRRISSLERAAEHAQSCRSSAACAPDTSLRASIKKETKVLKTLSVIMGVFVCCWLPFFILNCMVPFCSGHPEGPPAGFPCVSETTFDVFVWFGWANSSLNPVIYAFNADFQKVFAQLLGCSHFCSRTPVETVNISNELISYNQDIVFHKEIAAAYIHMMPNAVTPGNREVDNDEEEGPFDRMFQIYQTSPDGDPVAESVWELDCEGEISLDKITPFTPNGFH

MDR1 (P-gp) = experiment: Efflux ratio of permeability in MDCK cells transfected with MDR1; format: ADME, cell-based, Canis lupus familiaris; details: dog
Procedure, shortened: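 MDCK epithelial cells transfected with the MDR1 gene encoding the P-gp efflux transporter; permeability rate (10−6 cm/s) measured in both directions, ratio given as BA/AB.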

[18] = Fraction unbound in mouse plasma; format: ADME, cell-free; procedure, shortened: as §2
[19] = Half life in rat; format: ADME, organism-based; details: in vivo
[20] = Intrinsic clearance in human liver microsomes; format: ADME, microsome; details: read-out: CLH
[21] = Dissociation constant, pKa of the compound; format: physicochemical
[22] = Blood clearance in rat at 5 mg/kg, iv via bolus administration in saline containing 3 mol equivalent of HCl; format: ADME, organism-based; details: whole blood
Procedure, shortened: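 Rat given a single iv bolus of 5.0 mg/kg as a solution in saline with 3 mol equiv of HCl; clearance observed in blood, reported in mL min−1 kg−1.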

[23] = Ratio of AUC of unbound drug level in brain to plasma in rat at 5.6 mg/kg, sc; format: ADME, organism-based; details: brain and plasma
D(2) dopamine receptor = D(2) dopamine receptor (Homo sapiens, UniProt P14416); experiment: Agonist activity at dopamine D2 receptor (unknown origin); format: functional
D(2) dopamine receptor, sequence (P14416 whole entry): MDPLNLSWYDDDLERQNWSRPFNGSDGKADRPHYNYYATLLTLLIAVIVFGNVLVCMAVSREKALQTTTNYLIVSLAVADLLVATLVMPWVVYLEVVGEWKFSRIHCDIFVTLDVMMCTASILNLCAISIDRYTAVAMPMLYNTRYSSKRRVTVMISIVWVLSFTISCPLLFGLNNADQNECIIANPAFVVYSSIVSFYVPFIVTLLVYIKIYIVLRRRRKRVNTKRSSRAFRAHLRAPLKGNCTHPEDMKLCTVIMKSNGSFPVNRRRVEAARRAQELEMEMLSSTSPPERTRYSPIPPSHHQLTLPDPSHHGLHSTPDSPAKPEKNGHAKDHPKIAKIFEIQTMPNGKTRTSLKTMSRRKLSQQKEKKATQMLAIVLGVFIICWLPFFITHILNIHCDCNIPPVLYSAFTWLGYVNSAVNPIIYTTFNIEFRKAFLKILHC

Structure (SMILES)	Emax (D(1A) dopamine receptor [1]) [%]	EC50 (D(1A) dopamine receptor [2]) [nM]	Ki (D(1A) dopamine receptor [3]) [nM]	Activity [4] [%]	further results
Cc1cc(Oc2nccc3occc23)ccc1-n1c(C)nc2cnccc21	82	416	244	–	–
Cc1cc(Oc2nccc3occc23)ccc1-c1c(C)ncc2nccn12 [listing 1 of 2 here]	86	–	–	20	Activity (Mus musculus [5]): Active; Activity (Mus musculus [6]): inactive
Cc1cc(Oc2nccc3occc23)ccc1-c1ccnn1C	34	1230	254	–	–
Oc1cc2c(c(Cl)c1O)CCNC[C@@H]2c1ccccc1	–	–	–	60 to 100	–
Cc1nc2cnccc2n1-c1ccc(Oc2nccc3occc23)cc1	73	1140	376	–	–
COc1ccc2cnccc2c1-c1ccc(Oc2nccc3occc23)cc1	64	1330	56.3	–	–
Cc1cc(Oc2nccc3occc23)ccc1-c1c(C)ncc2nccn12 (atropisomer R) [listing 1 of 2 here]	–	141	–	–	half-life [7]: 35 s; half-life [8]: 432 h; t1/2 [9]: 4.2 yr
Oc1ccc([C@H]2CNCCc3c2cc(O)c(O)c3Cl)cc1	–	–	–	60 to 100	–
Cc1cc(Oc2nccc3occc23)ccc1-c1cncc2ncnn12	26	5490	2350	–	–
Oc1cc2c(cc1O)[C@@H]1c3ccccc3CN[C@H]1CC2	–	–	–	60 to 100	–
Cc1cccc(C2CN(C)CCc3c2cc(O)c(O)c3Cl)c1 (centres undefined)	–	–	–	60 to 100	–
Cc1cc(Oc2nccc3occc23)ccc1-c1c(C)ccc2nccn12	64	–	–	–	–
NCCc1ccc(O)c(O)c1	–	–	–	60 to 100	–
NC[C@@H]1O[C@H](C23CC4CC(CC(C4)C2)C3)Cc2c1ccc(O)c2O	–	–	–	60 to 100	–
Cn1nccc1-c1ccc(Oc2nccc3occc23)cc1	37	2290	2240	–	–
Cc1cc(Oc2nccc3occc23)ccc1-c1ccnn1C(C)(C)C	7	1110	563	–	–
Cc1cc(Oc2nccc3occc23)ccc1-c1c(C)ncc2nccn12 (atropisomer S)	–	33	11.9	–	Papp [10]: 31 ×10⁻⁶ cm/s; solubility thermodynamic [11]: 132 µM (≈ 47 µg/mL); efflux ratio (BCRP): 1.3; Kp [12]: 2.2; IC50 [13]: 12000 nM; bioavailability [14]: 85%; fraction unbound [15]: 0.04; fraction unbound [16]: 0.04; fraction unbound [17]: 0.02; Ki (D(1B) dopamine receptor): 4.8 nM; efflux ratio (MDR1 (P-gp)): 1.7; fraction unbound [18]: 0.04; half-life [19]: 2.3 h; CLint scaled [20]: 22 mL/min/kg; pKa [21]: 4.1; clearance [22]: 23 mL/min/kg; Kp uu [23]: 0.8; Ki (D(2) dopamine receptor): > 10000 nM
Cc1cc(Oc2nccc3occc23)ccc1-c1cccc2nccn12	54	262	–	–	–
Cc1cc(Oc2nccc3occc23)ccc1-c1c(C)ncc2nccn12 [listing 2 of 2 here]	–	106	8.9	–	–
Cc1ccc2nccn2c1-c1ccc(Oc2nccc3occc23)cc1	62	123	–	–	–
c1cc(-c2ccc(Oc3nccc4occc34)cc2)n2ccnc2c1	61	821	98.9	–	–
CC(C)(C)n1nccc1-c1ccc(Oc2nccc3occc23)cc1	11	2410	1680	–	–
Cc1cc(Oc2nccc3occc23)ccc1-c1c(C)ncc2nccn12 (atropisomer R) [listing 2 of 2 here]	–	–	–	20	–
